Activity calls are given as the source filed them. The calls are words filed in the database; no cut-off is given here.

The text below walks through data of ChEMBL document CHEMBL4017514, “Discovery of Novel Macrocyclic Hedgehog Pathway Inhibitors Acting by Suppressing the Gli-Mediated Transcription” (J Med Chem, 2017).

In the test the target is T1, Zinc finger protein GLI1 (Homo sapiens) (UniProt P08151).
T1 sequence (whole entry): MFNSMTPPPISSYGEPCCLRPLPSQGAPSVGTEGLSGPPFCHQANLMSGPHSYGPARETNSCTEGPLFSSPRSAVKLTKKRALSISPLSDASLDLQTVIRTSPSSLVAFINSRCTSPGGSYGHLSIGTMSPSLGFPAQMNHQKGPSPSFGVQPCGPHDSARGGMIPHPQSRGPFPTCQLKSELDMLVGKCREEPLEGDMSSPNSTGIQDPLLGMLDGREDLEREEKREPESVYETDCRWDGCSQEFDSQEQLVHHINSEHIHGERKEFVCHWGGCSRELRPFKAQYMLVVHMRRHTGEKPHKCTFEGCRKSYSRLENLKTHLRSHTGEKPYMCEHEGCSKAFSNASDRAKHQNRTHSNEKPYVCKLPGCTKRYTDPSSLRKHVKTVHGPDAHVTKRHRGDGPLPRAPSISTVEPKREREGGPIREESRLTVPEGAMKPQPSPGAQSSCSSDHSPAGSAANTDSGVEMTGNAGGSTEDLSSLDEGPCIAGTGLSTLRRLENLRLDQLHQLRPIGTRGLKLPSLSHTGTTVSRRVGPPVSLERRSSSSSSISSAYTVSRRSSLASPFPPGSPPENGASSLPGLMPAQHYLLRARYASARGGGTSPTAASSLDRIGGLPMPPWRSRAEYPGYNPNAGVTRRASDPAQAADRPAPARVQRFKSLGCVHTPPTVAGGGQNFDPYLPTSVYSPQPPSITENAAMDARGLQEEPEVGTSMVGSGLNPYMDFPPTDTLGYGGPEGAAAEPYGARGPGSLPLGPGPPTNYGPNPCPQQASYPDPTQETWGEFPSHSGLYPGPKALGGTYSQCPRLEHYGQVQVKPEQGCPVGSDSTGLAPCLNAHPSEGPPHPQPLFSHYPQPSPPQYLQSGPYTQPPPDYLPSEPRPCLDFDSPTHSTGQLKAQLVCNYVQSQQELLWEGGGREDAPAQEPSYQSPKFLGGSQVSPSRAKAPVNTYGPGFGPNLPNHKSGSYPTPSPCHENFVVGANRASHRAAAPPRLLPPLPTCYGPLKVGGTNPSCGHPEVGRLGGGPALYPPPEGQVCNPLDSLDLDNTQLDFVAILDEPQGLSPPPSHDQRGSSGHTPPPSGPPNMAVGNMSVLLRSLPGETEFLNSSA
As to the kind of experiment: Inhibition of biotin-labeled Gli1binding sequence binding to Flag-tagged Gli1 (unknown origin) expressed in mouse NIH/3T3 cells at 1 uM by EMSA. The class given is cell-based. Summed up: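 EMSA with biotin-labeled Gli-binding sequence from the twist1 promoter, probing Gli1 DNA binding. Unlabeled Gli-binding sequence served as competitor.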
In general terms: In EMSA bound probe runs differently from free probe, usually more slowly.

For `COc1ccc(CN2C[C@@H]3CN(S(=O)(=O)c4ccc(Cl)cc4)CC[C@@H]3Oc3c(NC(=O)C4CC4)cccc3C2=O)cc1` (racemic), the inhibition result was “inactive”.
